Experimental data: article PMC3076219 (European journal of immunology, 2009)
Values joined by “and” are separate entries in the source; they are usually repeats but may differ in a detail not shown here. Identical values can stand only once.

Experiments:
[1] = test system: FPR2; experiment: FPR2 surface expression on neutrophils; assay type: cell-based, human; conditions: LL-37; data not shown
[2] = test system: CXCR2; experiment: CXCR2 surface expression on monocytes; assay type: cell-based, human; conditions: Supporting information Fig. 2
[3] = test system: neutrophils; experiment: Cross-desensitization of calcium mobilization of neutrophils; assay type: cell-based, human
[4] = test system: 125I-CXCL8 specific binding sites on neutrophils (CXCR1/2); experiment: Competition with 125I-CXCL8 for binding to neutrophils; parameters: species or system human; conditions: 1.25 nM 125I-CXCL8, 2h on ice, triplicate, dose-dependent, Fig. 5B
[5] = test system: neutrophils; experiment: Neutrophil migration, 24-well Transwell; assay type: cell-based, human; conditions: 1 h, 37°C, Fig. 6H
How it was run: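 CFSE-labelled human neutrophils (5 µM, 5 min RT) at 5×10^6/mL in phenol-red-free RPMI 1640 with 1% FBS went in the Transwell upper chamber (3-µm pores). The lower chamber held test peptide (1 or 5 µM) or medium. Some cells were first preincubated 20 min with 10 µM CXCR2 antagonist. After 1 h at 37 °C, migrated cells were read at 495 nm against a standard curve. Quadruplicate; unpaired t-test.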

[6] = test system: CXCR2; experiment: Calcium mobilization in HEK293/CXCR2 cells; assay type: cell-based, human; conditions: Indo-1; Fig. 7A-B
How it was run: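 They were washed in cold PBS, pelleted at 200 × g for 10 min at 4 °C, and resuspended in PBS with Ca/Mg. […] [Ca2+]i was read as the 405:485 nm ratio by flow cytometry, gating on living cells.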

[7] = test system: THP-1 cells; experiment: Calcium mobilization in THP-1 cells; assay type: cell-based; conditions: Fig. 7C
How it was run: (§1)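 Peripheral blood monocytes (kit-isolated from PBMC, CD14-checked) or THP-1 cells at 10^7/mL were loaded with 5 µM Indo-1-AM for 7 min at 37 °C, then held 10 min at RT and washed in cold PBS. Cells were run at 2×10^6/mL in KRP (PBS, 1.5 mM CaCl2, 1.5 mM MgSO4). After baseline they got a first stimulus, then a second. Flow cytometry used 351 nm excitation and the 405:485 nm ratio, gating live cells. Three independent experiments.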

[8] = test system: monocytes; experiment: Calcium mobilization in monocytes; assay type: cell-based, human
How it was run: as §1

[9] = test system: THP-1 cells; experiment: Migration of THP-1 cells, 24-well Transwell; assay type: cell-based; conditions: LL-37 5 µM, CXCL1 50 nM, WKYMVm 5 µM, ATP 50 µM, BzATP 50 µM; 2 h, 37°C; Fig. 7E
How it was run: (§2)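 CFSE-labelled monocytes or THP-1 cells (5 µM, 5 min RT) at 2×10^6/mL in phenol-red-free RPMI 1640 with 1% FBS went in the Transwell upper chamber (3-µm pores). Stimuli in the lower chamber included CXCL1 50 nM, WKYMVm 5 µM and ATP/BzATP 50 µM. Cells were used with or without 20 min preincubation with 10 µM CXCR2 antagonist. Incubation at 37 °C lasted 90 min for monocytes and 2 h for THP-1. Lower-well cells were read at 495 nm against a standard curve, in quadruplicate.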

[10] = test system: monocytes; experiment: Migration of monocytes, 24-well Transwell; assay type: cell-based, human; conditions: LL-37 5 µM, CXCL1 50 nM, WKYMVm 5 µM, ATP 50 µM, BzATP 50 µM; 90 min, 37°C; Fig. 7F
How it was run: as §2

[11] = test system: CXCR2; experiment: Confocal analysis of CXCR2 internalization in neutrophils; assay type: cell-based, human; conditions: LL-37 5 µM or CXCL8 50 nM, 1 h, 37°C; Fig. 8
How it was run: (§3)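 Neutrophils came from citrated donor blood by dextran sedimentation and Ficoll gradient. […] Cells were fixed in 2% paraformaldehyde, permeabilised with saponin and blocked with human serum. Anti-CXCR1 or anti-CXCR2 mAb (4°C), then Alexa 488 anti-mouse IgG, DAPI mount, confocal imaging; three independent experiments.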

[12] = test system: CXCR1; experiment: Confocal analysis of CXCR1 internalization in neutrophils; assay type: cell-based, human; conditions: LL-37 5 µM or CXCL8 50 nM, 1 h, 37°C; Fig. 8
How it was run: as §3

[13] = test system: CXCR2 transfected HEK293 cells; experiment: Secondary necrosis of CXCR2 transfected HEK293 cells; assay type: cell-based; conditions: Supporting information Fig. 4
[14] = test system: neutrophils; experiment: Toxicity to neutrophils; assay type: cell-based, human
[15] = test system: CXCR2; experiment: Block of anti-CXCR2 antibody binding to neutrophils; assay type: cell-based, human; conditions: LL-37 treated neutrophils; Supporting Information Fig. 6A
[16] = test system: CXCR2; experiment: Total CXCR2 protein in neutrophils, western blot; assay type: cell-based, human; conditions: LL-37 treated neutrophils, Supporting Information Fig. 6B
[17] = test system: neutrophils; conditions: cited from earlier work
[18] = test system: monocytes; conditions: cited from earlier work
[19] = test system: neutrophils; conditions: ref [15], cited from earlier work
[20] = test system: neutrophils; conditions: LL-37; ref [15]; cited from earlier work
[21] = test system: immature dendritic cells; conditions: differentiated from monocytes; ref [9]; cited from earlier work
[22] = test system: neutrophils; conditions: ref [13]; cited from earlier work
[23] = test system: P2X7; conditions: LL-37; ref [14]; cited from earlier work
[24] = test system: macrophages; conditions: including chemokines and their receptors; ref [6]; cited from earlier work
[25] = cited from earlier work
[26] = test system: CD4+ T cells; conditions: ref [3], [9], [10]; cited from earlier work
[27] = test system: mast cells; conditions: ref [3], [9], [10]; cited from earlier work

LL-37: ~4.5 kD active α-helical peptide, C-terminal domain of human cathelicidin hCAP18
FPR2 surface expression, time course [1]: remained unchanged | CXCR2 down-regulation on monocytes [2]: down-regulate CXCR2 | cross-desensitization of ATP response by LL-37 ([3]; LL-37 first, then ATP, Supporting information Fig. 3A-B): unable to block calcium mobilization stimulated by LL-37 in neutrophils, and vice versa | cross-desensitization of response to fMLF by LL-37, CXCL7, CXCL1 ([3]; data not shown): do not cross-sensitize fMLF stimulation | maximum competition of 125I-CXCL8 binding ([4]; 2×10^6 cells): around 50% | displacement of 125I-CXCL8 [4]: partly displace | neutrophil migration at 1 µM ([5]; LL-37 1 µM): not at 1 µM | neutrophil migration at 5 µM ([5]; LL-37 5 µM, over background, p<0.05): induced neutrophil migration (over background) | calcium mobilization in CXCR2 transfected HEK293 cells [6]: weak but similar patterns of calcium mobilization | calcium signal in THP-1 cells [7]: robust calcium signal | return of Ca2+ response to baseline, THP-1 ([7]; LL-37): returns to baseline for THP-1 cells | block of ATP induced calcium mobilization by LL-37 ([7]; THP-1): able to partially block | return of Ca2+ response to baseline, monocytes ([8]; LL-37, Fig. 7D): returns to baseline for THP-1 cells, but not for neutrophils and monocytes | cross-block of ATP stimulated calcium mobilization in monocytes ([8]; LL-37 first, then ATP, Fig. 7D): neither ATP nor WKYMVm cross-block LL-37 stimulated calcium mobilization and vice versa | cross-block of WKYMVm stimulated calcium mobilization in monocytes ([8]; LL-37 first, then WKYMVm, Fig. 7D): neither ATP nor WKYMVm cross-block LL-37 stimulated calcium mobilization and vice versa | calcium mobilization in monocytes ([8]; LL-37 stimulated): stimulates calcium mobilization | stimulation of migration of THP-1 cells [9]: but not THP-1 cells | stimulation of migration of monocytes [10]: able to stimulate migration in monocytes | CXCR2 translocation (internalization) [11]: translocation of CXCR2 but not CXCR1 to the cytoplasmic granules | CXCR1 translocation (internalization) [12]: translocation of CXCR2 but not CXCR1 to the cytoplasmic granules | generation of secondary necrotic cells, HEK293/CXCR2 [13]: generation of secondary necrotic cells | cell membrane permeability ([14]; > 10 µM LL-37, 125I-CXCL8 enters cells non-specifically): can cause cell membrane permeability | concentration with toxic activity on neutrophils ([14]; in 125I-CXCL8 binding study): > 10 µM and 10 µM | block of anti-CXCR2 antibody binding [15]: did not block anti-CXCR2 antibodiy binding | total CXCR2 protein level [16]: no changes in total amounts | migration of neutrophils ([17]; ref [3], [9], [10]): migration of human peripheral monocytes, neutrophils | neutrophil migration (literature) ([17]; ref [9]): induces neutrophil migration | migration of human peripheral monocytes ([18]; ref [3], [9], [10]): migration of human peripheral monocytes | in vitro migration of human peripheral blood monocytes ([18]; ref [9]): induces in vitro migration of human peripheral blood monocytes | cytotoxicity ([19]; LL-37 10 µM): general cytotoxicity is observed at this dosage | toxic effect on freshly isolated neutrophils ([19]; annexin V negative): no toxic effect | ATP release [20]: induces ATP release from neutrophils | migration of immature dendritic cells [21]: but not immature dendritic cells | inhibition of spontaneous neutrophil apoptosis [22]: potent inhibitor of spontaneous neutrophil apoptosis | IL-1β processing and release from monocytes [23]: induce IL-1β processing and release from monocytes | number of genes with stimulated expression by macrophages [24]: over 40 genes | wound neovascularization ([25]; ref [7]): promotes wound neovascularization | re-epithelialization of healing skin ([25]; ref [8]): re-epithelialization of healing skin | migration of CD4+ T cells [26]: migration of human peripheral monocytes, neutrophils, CD4+ T cells | migration of mast cells [27]: migration of human peripheral monocytes, neutrophils, CD4+ T cells, and mast cells
